According to ChEMBL document CHEMBL4184147, “Polyphenolic Phytochemicals in Cancer Prevention and Therapy: Bioavailability versus Bioefficacy” (J Med Chem, 2017):
pIC50: −log10 of the molar value.

Legend:
HT-29 [1] = assay: Cytotoxicity against human HT-29 cells assessed as decrease in cell viability after 48 hrs by trypan blue exclusion and LDH release; conditions: HT-29, 48 h
[2] = Cmax in mouse at 10 mg/kg, iv by LC-MS/MS method; type: ADME, organism-based; parameters: dose 10 mg/kg, route intravenous; conditions: in vivo
Summary of the method: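 Mouse iv dosing used polyphenol dissolved in DMSO:ethanol (2:1), with total injected volume never above 30 μL. Plasma levels were measured by previously described methods.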

BXPC-3 [3] = assay: Cytotoxicity against human BxPC3 cells assessed as decrease in cell viability after 48 hrs by MTT assay; type: functional, cell-based; conditions: BXPC-3, 48 h
[4] = Cytotoxicity against human MML1 cells assessed as decrease in cell viability after 48 hrs by MTT assay; type: functional, cell-based
U-87 MG [5] = assay: Cytotoxicity against human U87 cells assessed as cell viability at 14 uM after 48 hrs by MTT assay; type: functional, U-87MG ATCC; conditions: read-out: Activity
A549 [6] = assay: Cytotoxicity against human A549 cells assessed as decrease in cell viability after 48 hrs by trypan blue exclusion and LDH release; conditions: A549, 48 h
[7] = (§1) Cmax in mouse at 100 mg/kg, po by HPLC method; type: ADME, organism-based; parameters: dose 100 mg/kg, route oral; conditions: in vivo
Summary of the method: (§2)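 For oral dosing, polyphenol was dissolved in a self-microemulsifying delivery system: 60% surfactant (emulsifier OP:Cremophor EL 1:1), 30% cosurfactant (PEG 400) and 10% oil (ethyl oleate). Total volume given was never above 100 μL. Plasma levels were quantified by previously described methods.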

MDA-MB-231 [8] = assay: Cytotoxicity against human MDA-MB-231 cells assessed as decrease in cell viability after 48 hrs by trypan blue exclusion and LDH release; conditions: MDA-MB-231, 48 h
U-87 MG [9] = assay: Cytotoxicity against human U87 cells assessed as decrease in cell viability after 48 hrs by trypan blue exclusion and LDH release
COLO 201 [10] = assay: Cytotoxicity against human COLO201 cells assessed as decrease in cell viability after 48 hrs by trypan blue exclusion and LDH release; conditions: COLO 201, 48 h
LN-229 [11] = assay: Cytotoxicity against human LN229 cells assessed as cell viability at 14 uM after 48 hrs by MTT assay; type: functional; conditions: LN-229, 48 h, read-out: Activity
PANC-1 [12] = assay: Cytotoxicity against human PANC1 cells assessed as decrease in cell viability after 48 hrs by MTT assay; type: functional, cell-based; conditions: PANC-1, 48 h
BXPC-3 [13] = assay: Cytotoxicity against human BxPC3 cells assessed as cell viability at 14 uM after 48 hrs by MTT assay; type: functional; conditions: BXPC-3, 48 h, read-out: Activity
COLO 201 [14] = assay: Cytotoxicity against human COLO201 cells assessed as cell viability at 14 uM after 48 hrs by MTT assay; type: functional; conditions: COLO 201, 48 h, read-out: Activity
NCI-H460 [15] = assay: Cytotoxicity against human NCI-H460 cells assessed as decrease in cell viability after 48 hrs by MTT assay; type: functional, cell-based; conditions: NCI-H460, 48 h
[16] = Plasma concentration in mouse at 10 mg/kg, iv at 60 mins by LC-MS/MS method; type: ADME, organism-based
Summary of the method: (§3)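 For IV dosing, compound dissolved in DMSO:ethanol (2:1), total volume no more than 30 μL. For oral dosing, compound given in a self-microemulsifying delivery system (60% surfactant, emulsifier OP:Cremophor EL 1:1; 30% PEG 400; 10% ethyl oleate), total volume no more than 100 μL. Plasma levels measured by previously described methods.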

[17] = Tmax in mouse at 10 mg/kg, iv by LC-MS/MS method; type: ADME, organism-based; conditions: in vivo
Summary of the method: as §3

HT-29 [18] = assay: Cytotoxicity against human HT-29 cells assessed as cell viability at 14 uM after 48 hrs by MTT assay; type: functional; conditions: HT-29, 48 h, read-out: Activity
NCI-H460 [19] = assay: Cytotoxicity against human NCI-H460 cells assessed as cell viability at 14 uM after 48 hrs by MTT assay; type: functional; conditions: NCI-H460, 48 h, read-out: Activity
T47D [20] = assay: Cytotoxicity against human T47D cells assessed as cell viability at 14 uM after 48 hrs by MTT assay; type: functional; conditions: read-out: Activity
[21] = (§4) Tmax in mouse at 100 mg/kg, po by HPLC method; type: ADME, organism-based; conditions: in vivo
Summary of the method: (§5)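 Given orally in a self-microemulsifying delivery system (60% surfactant, emulsifier OP:Cremophor EL 1:1; 30% PEG 400 cosurfactant; 10% ethyl oleate oil), total volume no more than 100 μL. Plasma levels measured by previously described methods.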

MDA-MB-231 [22] = assay: Cytotoxicity against human MDA-MB-231 cells assessed as cell viability at 14 uM after 48 hrs by MTT assay; type: functional; conditions: MDA-MB-231, 48 h, read-out: Activity
LN-229 [23] = assay: Cytotoxicity against human LN229 cells assessed as decrease in cell viability after 48 hrs by trypan blue exclusion and LDH release; conditions: LN-229, 48 h
[24] = Plasma concentration in mouse at 100 mg/kg, po at 60 mins by LC-MS/MS method; type: ADME, organism-based
Summary of the method: as §3

T47D [25] = assay: Cytotoxicity against human T47D cells assessed as decrease in cell viability after 48 hrs by trypan blue exclusion and LDH release
SK-MEL-2 [26] = assay: Cytotoxicity against human SK-MEL-2 cells assessed as decrease in cell viability after 48 hrs by MTT assay; type: functional, cell-based; conditions: SK-MEL-2, 48 h
A549 [27] = assay: Cytotoxicity against human A549 cells assessed as cell viability at 14 uM after 48 hrs by MTT assay; type: functional; conditions: A549, 48 h, read-out: Activity
SK-MEL-2 [28] = assay: Cytotoxicity against human SK-MEL-2 cells assessed as cell viability at 14 uM after 48 hrs by MTT assay; type: functional; conditions: SK-MEL-2, 48 h, read-out: Activity
Homo sapiens = assay: Renal toxicity in patient assessed as decrease in glomerular flow rate at 1400 mg/m'2, iv administered as bolus dose measured after 24 hrs relative to control; type: organism-based; parameters: scale not given: the % may be the effect or the level left; conditions: in vivo
[29] = Cytotoxicity against human MML1 cells assessed as cell viability at 14 uM after 48 hrs by MTT assay; type: functional; conditions: read-out: Activity
PANC-1 [30] = assay: Cytotoxicity against human PANC1 cells assessed as cell viability at 14 uM after 48 hrs by MTT assay; type: functional; conditions: PANC-1, 48 h, read-out: Activity
Mus musculus [31] = assay: as §1; type: ADME, organism-based; parameters: dose 100 mg/kg, route oral; conditions: in vivo
Summary of the method: as §2

MDA-MB-231 [32] = assay: Cytotoxicity against human MDA-MB-231 cells assessed as cell viability at 41 uM after 48 hrs by MTT assay; type: functional; conditions: MDA-MB-231, 48 h, read-out: Activity
NCI-H460 [33] = assay: Cytotoxicity against human NCI-H460 cells assessed as cell viability at 41 uM after 48 hrs by MTT assay; type: functional; conditions: NCI-H460, 48 h, read-out: Activity
U-87 MG [34] = assay: Cytotoxicity against human U87 cells assessed as cell viability at 41 uM after 48 hrs by MTT assay; type: functional, U-87MG ATCC; conditions: read-out: Activity
PANC-1 [35] = assay: Cytotoxicity against human PANC1 cells assessed as cell viability at 41 uM after 48 hrs by MTT assay; type: functional; conditions: PANC-1, 48 h, read-out: Activity
LN-229 [36] = assay: Cytotoxicity against human LN229 cells assessed as cell viability at 41 uM after 48 hrs by MTT assay; type: functional; conditions: LN-229, 48 h, read-out: Activity
T47D [37] = assay: Cytotoxicity against human T47D cells assessed as cell viability at 41 uM after 48 hrs by MTT assay; type: functional; conditions: read-out: Activity
Lipid bilayer = assay: Induction of DOPC/n-decane bilayer property changes assessed as concentration required to double gramicidin-induced quencher influx rate by […]
Mus musculus [38] = assay: as §4; type: ADME, organism-based; conditions: in vivo
Summary of the method: as §5

SK-MEL-2 [39] = assay: Cytotoxicity against human SK-MEL-2 cells assessed as cell viability at 41 uM after 48 hrs by MTT assay; type: functional; conditions: SK-MEL-2, 48 h, read-out: Activity
HT-29 [40] = assay: Cytotoxicity against human HT-29 cells assessed as cell viability at 41 uM after 48 hrs by MTT assay; type: functional; conditions: HT-29, 48 h, read-out: Activity
BXPC-3 [41] = assay: Cytotoxicity against human BxPC3 cells assessed as cell viability at 41 uM after 48 hrs by MTT assay; type: functional; conditions: BXPC-3, 48 h, read-out: Activity
A549 [42] = assay: Cytotoxicity against human A549 cells assessed as cell viability at 41 uM after 48 hrs by MTT assay; type: functional; conditions: A549, 48 h, read-out: Activity
[43] = Cytotoxicity against human MML1 cells assessed as cell viability at 41 uM after 48 hrs by MTT assay; type: functional; conditions: read-out: Activity
COLO 201 [44] = assay: Cytotoxicity against human COLO201 cells assessed as cell viability at 41 uM after 48 hrs by MTT assay; type: functional; conditions: COLO 201, 48 h, read-out: Activity

Q: With `O=c1c(O)c(-c2ccc(O)c(O)c2)oc2cc(O)cc(O)c12` [QUERCETIN] as the molecule, how does the pIC50 (HT-29 [1]) read?
A: 4.74

Q: What about the Cmax [2] of the same molecule?
A: 27 µM

Q: And the pIC50 (BXPC-3 [3])?
A: 4.80

Q: And the pIC50 [4]?
A: 4.82

Q: What about the viability at 14 µM (U-87 MG [5]) of the same molecule?
A: 97%

Q: And the pIC50 (A549 [6])?
A: 4.89

Q: And the Cmax [7]?
A: 8 µM

Q: And the pIC50 (MDA-MB-231 [8])?
A: 4.70

Q: What about the pIC50 (U-87 MG [9]) of the same molecule?
A: 4.64

Q: And the pIC50 (COLO 201 [10])?
A: 4.72

Q: What about the viability at 14 µM (LN-229 [11]) of the same molecule?
A: 106%

Q: And the pIC50 (PANC-1 [12])?
A: 4.21

Q: What about the viability at 14 µM (BXPC-3 [13]) of the same molecule?
A: 96%

Q: And the viability at 14 µM (COLO 201 [14])?
A: 101%

Q: And the pIC50 (NCI-H460 [15])?
A: 4.92

Q: And the concentration at 1 h [16]?
A: < 1 µM

Q: What about the Tmax [17] of the same molecule?
A: 5 min

Q: What about the viability at 14 µM (HT-29 [18]) of the same molecule?
A: 94%

Q: What about the viability at 14 µM (NCI-H460 [19]) of the same molecule?
A: 95%

Q: And the viability at 14 µM (T47D [20])?
A: 100%

Q: What about the Tmax [21] of the same molecule?
A: 15 min

Q: And the viability at 14 µM (MDA-MB-231 [22])?
A: 103%

Q: What about the pIC50 (LN-229 [23]) of the same molecule?
A: 4.92

Q: What about the concentration at 1 h [24] of the same molecule?
A: < 1 µM

Q: What about the pIC50 (T47D [25]) of the same molecule?
A: 4.96

Q: What about the pIC50 (SK-MEL-2 [26]) of the same molecule?
A: 4.92

Q: What about the viability at 14 µM (A549 [27]) of the same molecule?
A: 104%

Q: And the viability at 14 µM (SK-MEL-2 [28])?
A: 97%

Q: And the Activity (Homo sapiens)?
A: 20%

Q: What about the viability at 14 µM [29] of the same molecule?
A: 103%

Q: And the viability at 14 µM (PANC-1 [30])?
A: 102%

Q: What does the source list for `COc1cc(/C=C/C(=O)CC(=O)/C=C/c2ccc(O)c(OC)c2)ccc1O` [CURCUMIN]?
A: pIC50 (HT-29 [1]): 4.85; Cmax [2]: 81 µM; pIC50 (BXPC-3 [3]): 4.54; pIC50 [4]: 4.72; pIC50 (A549 [6]): 4.74; Cmax (Mus musculus [31]): 27 µM; pIC50 (MDA-MB-231 [8]): 4.92; pIC50 (U-87 MG [9]): 4.80; pIC50 (COLO 201 [10]): 4.74; viability at 41 µM (MDA-MB-231 [32]): 90%; pIC50 (PANC-1 [12]): 4.28; pIC50 (NCI-H460 [15]): 4.82; concentration at 1 h [16]: < 1 µM; viability at 41 µM (NCI-H460 [33]): 95%; viability at 41 µM (U-87 MG [34]): 92%; viability at 41 µM (PANC-1 [35]): 99%; viability at 41 µM (LN-229 [36]): 91%; viability at 41 µM (T47D [37]): 88%; Activity (Lipid bilayer): 8.6 µM; Tmax (Mus musculus [38]): 15 min; pIC50 (LN-229 [23]): 4.82; viability at 41 µM (SK-MEL-2 [39]): 97%; viability at 41 µM (HT-29 [40]): 83%; concentration at 1 h [24]: < 1 µM; viability at 41 µM (BXPC-3 [41]): 102%; pIC50 (T47D [25]): 4.72; pIC50 (SK-MEL-2 [26]): 4.44; viability at 41 µM (A549 [42]): 96%; viability at 41 µM [43]: 105%; viability at 41 µM (COLO 201 [44]): 81%
